The test system of one data set is HCT-8. The experiment in a line: Cytotoxicity against human HCT8 cells after 69 hrs by MTT assay. Format: functional, cell-based. The conditions noted are these: HCT-8, 69 h. The method in brief:
(§1)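 Tumor lines from NCI, kept in RPMI 1640 with 10% FBS, 2 mM glutamine, penicillin/streptomycin, 37 °C, 5% CO2. Seeded at 0.7 × 10^5 cells/well (adherent) or 0.3 × 10^6 cells/well (suspension). Compounds at 0.078-5 µg/mL in DMSO (final below 0.1%), 69 h, then MTT 0.5 mg/mL for 3 h. Formazan dissolved in DMSO, A595. Triplicates; IC50 by nonlinear regression.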
(Tetrazolium dyes change colour on reduction, which living cells bring about.)

The test system of the next data set is SF-295. The experiment in a line: Cytotoxicity against human SF295 cells after 69 hrs by MTT assay. Format: functional, cell-based. Conditions: SF-295, 69 h; call rule not given here. An outline of the steps: as §1
Data set [1] can be described thus: Hemolytic activity in mouse erythrocytes at 200 ug/ml after 1 hr by spectrophotometer. Type of data set: ADME, cell-based. The conditions noted are these: erythrocyte. The method in brief: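 Mouse erythrocytes as a 2% suspension in 0.85% NaCl with 10 mM CaCl2. Compounds tested at 0.78-200 µg/mL; 1% DMSO served as negative control and 0.2% Triton X-100 set 100% hemolysis. After 1 h at room temperature and centrifugation, released hemoglobin in the supernatant measured at 540 nm absorbance.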

Another data set deals with MDA-MB-435. The experiment in a line: Cytotoxicity against human MDA-MB-435 cells after 69 hrs by MTT assay. Type of data set: functional, cell-based. Conditions: MDA-MB-435, 69 h. The method in brief: as §1
The test system of a further data set is PBMC. The experiment in a line: Cytotoxicity against human PBMC after 72 hrs by alamar blue assay. Format: cell-based. An outline of the steps: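 PBMC isolated from heparinized blood of healthy nonsmoking donors by Ficoll-Hypaque gradient. Cells at 3 × 10^5 cells/mL in RPMI 1640 with 20% FBS, 37 °C, 5% CO2, phytohemagglutinin 3% added at the start. Compounds added after 24 h at 0.078-5 µg/mL in DMSO (final below 0.1%), exposure 72 h. Alamar Blue added for the last 24 h; absorbance read at 570 and 595 nm, expressed as % reduced versus control.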

The subject of another data set is HL-60. The experiment in a line: Cytotoxicity against human HL60 cells after 69 hrs by MTT assay. Type of data set: functional, cell-based. Conditions: HL-60, 69 h. An outline of the steps:
as §1

As a reminder, the IC50 is the midpoint of a concentration-inhibition curve. A lower IC50 goes with greater potency in that assay. Take `C=C1C(=O)[C@@]23CC[C@H]4[C@@](C)(CCC[C@]4(C)C(=O)O)[C@@H]2CC[C@@H]1C3`: the IC50 was 1.5 µM in the data set on HCT-8; 3.7 µM with SF-295; 4.2 µM in the data set with MDA-MB-435; > 10 µM in the data set on PBMC; 2 µM with HL-60. The Activity result in data set [1] was “Not Active”.
`C=C1C(=O)O[C@@]23CC[C@H]4[C@@](C)(CCC[C@]4(C)C(=O)O)[C@@H]2CC[C@@H]1C3` (relative stereo): the IC50 in the data set with HCT-8 is 5.2 µM; with SF-295 it was > 10 µM; with MDA-MB-435, > 10 µM; with PBMC, > 10 µM; in the data set on HL-60 it was 8.2 µM. Moreover, the Activity entry in data set [1] is on record as “Not Active”.
With `C=C(C(=O)OC)C1C[C@H](OC(C)=O)C2=C(CC[C@@H]3[C@@](C)(C(=O)OC)C(=O)CC[C@@]23C)[C@@H]1OC(C)=O` (relative stereo) [ABIETANE], the IC50 in the data set with HCT-8, with SF-295, in the data set on MDA-MB-435, in the data set on PBMC and in the data set with HL-60 was > 10 µM each time. In data set [1], the Activity entry is “Not Active”.
On to `COc1cccc2c1C(=O)c1c(O)c3c(c(O)c1C2=O)C[C@@](O)(C(=O)CO)C[C@@H]3O[C@H]1C[C@H](N)[C@H](O)[C@H](C)O1` [DOXORUBICIN], for which the IC50 in the data set with HCT-8 turned out to be 0.09 µM; in the data set on SF-295 it was 0.37 µM; in the data set on MDA-MB-435, 1.67 µM; in the data set with PBMC it was 0.5 µM; in the data set on HL-60, 0.05 µM.
